The target in data set [1] is T1, mutant AR (expressed in LNCaP) (Homo sapiens, UniProt P10275, T878A).
T1 sequence (P10275 1-920 T878A): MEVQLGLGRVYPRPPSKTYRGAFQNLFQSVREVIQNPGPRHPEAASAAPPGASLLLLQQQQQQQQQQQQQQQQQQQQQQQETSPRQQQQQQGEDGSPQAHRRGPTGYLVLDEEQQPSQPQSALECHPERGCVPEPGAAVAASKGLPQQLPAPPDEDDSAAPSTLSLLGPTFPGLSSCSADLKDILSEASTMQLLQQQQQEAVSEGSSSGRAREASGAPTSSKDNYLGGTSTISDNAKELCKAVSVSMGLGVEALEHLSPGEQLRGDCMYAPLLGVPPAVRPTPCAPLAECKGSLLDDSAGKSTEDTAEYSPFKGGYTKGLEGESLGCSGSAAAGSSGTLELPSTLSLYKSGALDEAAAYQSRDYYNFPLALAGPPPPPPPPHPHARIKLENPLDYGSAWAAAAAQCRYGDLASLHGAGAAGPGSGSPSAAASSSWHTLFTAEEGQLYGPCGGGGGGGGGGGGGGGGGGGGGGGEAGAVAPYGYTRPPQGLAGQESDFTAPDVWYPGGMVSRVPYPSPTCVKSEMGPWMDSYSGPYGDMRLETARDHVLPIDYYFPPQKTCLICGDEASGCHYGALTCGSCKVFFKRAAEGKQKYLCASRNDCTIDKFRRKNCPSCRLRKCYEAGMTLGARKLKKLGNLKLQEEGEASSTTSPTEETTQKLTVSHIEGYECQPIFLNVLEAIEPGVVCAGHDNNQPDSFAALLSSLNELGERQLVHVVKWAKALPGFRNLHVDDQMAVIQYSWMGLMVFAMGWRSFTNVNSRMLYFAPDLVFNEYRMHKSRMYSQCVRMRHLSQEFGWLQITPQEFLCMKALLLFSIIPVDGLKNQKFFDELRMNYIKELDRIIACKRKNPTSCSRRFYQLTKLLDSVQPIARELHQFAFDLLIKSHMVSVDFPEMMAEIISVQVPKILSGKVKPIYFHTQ
The data set can be described thus: cell-based. The format is binding.

The target in the next data set is T2, SRD5A (Homo sapiens, UniProt P18405).
T2 sequence (P18405 1-259): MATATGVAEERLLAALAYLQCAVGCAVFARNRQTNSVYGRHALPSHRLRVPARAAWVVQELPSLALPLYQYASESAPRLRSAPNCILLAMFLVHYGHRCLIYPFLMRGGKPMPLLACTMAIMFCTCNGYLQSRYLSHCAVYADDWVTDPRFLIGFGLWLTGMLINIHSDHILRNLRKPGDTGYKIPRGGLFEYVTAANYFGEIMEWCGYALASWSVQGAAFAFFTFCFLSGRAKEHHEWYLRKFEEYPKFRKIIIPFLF
Kind of data set: Conversion of [3H]-AD to 5α-reduced androgens in LAPC4 cells. To be noted: up to 100 μM. It counts as cell-based. Summed up:
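LAPC4 cells (IMDM, 10% FBS) seeded at 0.2 million/well for ~24 h, then given [3H]-AD mixed with unlabeled AD (final 100 nM, ~1,000,000 cpm/well) plus test compound at 37°C. Medium treated with β-glucuronidase (65°C, 2 h), extracted with ethyl acetate:isooctane (1:1), dried. Steroids separated by C18 reverse-phase HPLC, methanol/water gradient. Biological n=3; repeated three times.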

Data set [2] addresses T3, wild-type AR (expressed in LAPC4) (Homo sapiens, UniProt P10275).
T3 sequence (P10275 1-920): T1 sequence (P10275 1-920 T878A) with A878T
The data set can be described thus: cell-based. It counts as binding.

For data set [3] the following is noted: patients, wide interpatient variability; cited from earlier work.
The subject of the next data set is metastatic CRPC. The following applies: cited from earlier work.
Another data set concerns LNCaP cells. Kind of data set: Cell proliferation assay, DHT-induced growth. It counts as cell-based. The following applies: DHT 0.5 nM, 2, 4 and 6 days. Summed up: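 LNCaP cells (0.1 million/mL) in phenol red-free RPMI-1640 with 10% charcoal-stripped FBS plus androgen and/or test compound. Medium changed every other day. Cells lysed after 2, 4 or 6 days; growth measured as DNA content by Hoechst fluorescence. Two-tailed Student's t-test.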

The source of these data is paper PMC4506215 (Nature, 2015).

Residue numbers refer to the chain shown, from its start. A value given as a limit tells only on which side of the number the result lay.

`C[C@]12CC[C@H](O)CC1=CC[C@@H]1[C@@H]2CC[C@]2(C)C(c3cccnc3)=CC[C@@H]12` [Abi, abiraterone]: the IC50 (as a rule, the concentration that inhibits the measured activity by half) in data set [1] is 418 nM; in data set [2], greater than 500 nM. For the same compound, the “effect on conversion from AD to 5α-reduced androgens” value at SRD5A is recorded as “no detectable effect”. Besides, in data set [3], the Cmax – broadly, the maximum level reached in the sampled fluid or tissue – was roughly 1000 nM.
In the case of `CNC(=O)c1ccc2cc([C@@]3(O)CCn4cncc43)ccc2c1` [TAK-700], the “survival in metastatic CRPC” value in the data set with metastatic CRPC is reported as “failed to prolong survival”.
In the case of `CNC(=O)c1ccc(N2C(=S)N(c3ccc(C#N)c(C(F)(F)F)c3)C(=O)C2(C)C)cc1F` [enzalutamide], the “effect on DHT-stimulated cell growth” value with LNCaP cells is “more potent than Abi”. The “effect on conversion from AD to 5α-reduced androgens” value on SRD5A was “no detectable effect”.
